Measurements published in PMC5955795 (Antiviral research, 2018).
Structures can show the parent of a compound that is named as a salt. Where two headings read alike, the source gives them in different places.

Legend:
[1] = assay type: in vivo, human
[2] = parameters: species or system rhesus macaques; settings: rhesus monkey, in vivo, sc
HIV-infected CD4 T cells = assay type: cell-based, human; settings: 1μg/ml drug, seven days, n=4
[3] = system: R5X4 dual-tropic HIV-1 (strain 89.6); assay type: cell-based; settings: seven days, n=4
[4] = system: R5X4 dual-tropic HIV-1 (strain 89.6); assay type: cell-based; settings: 0.1-1μg/ml TDF, seven days, n=6
[5] = system: R5X4 dual-tropic HIV-1 (strain 89.6); assay type: cell-based; settings: 0.1-1μg/ml TDF, n=5
Procedure, shortened: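 Infected CD4 T cells (5×10^5; anti-CD3/IL2-activated, MOI 0.1) were placed in 0.4μm-pore transwells above mature adipocytes in adipocyte maintenance medium. Drug was added to the lower wells just before, with 100ng/ml IL-2, for 6-7 days. Read-out was supernatant p24 by ELISA, reported as percent change relative to untreated. Singlet wells; experiments repeated with different donor cells; mean±sem.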

[6] = system: R5X4 dual-tropic HIV-1 (strain 89.6); assay type: cell-based; settings: 0.1-1μg/ml TDF, seven days, n=6; remark: listed apart in the source
[7] = system: R5X4 dual-tropic HIV-1 (strain 89.6); assay type: cell-based; settings: 1μg/ml drug, seven days, n=3
Procedure, shortened: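 Anti-CD3 (1μg/ml plate-bound) plus IL2 (100ng/ml) stimulated CD4 T cells for 48 hrs at 37°C/5%CO2. Cells were infected at MOI 0.1 for 48 hrs with IL2, then 5×10^5 were seeded directly onto mature adipocytes differentiated from 5×10^4 preadipocytes/well. Co-culture ran seven days with IL-2 and drug. Read-out was intracellular p24 by flow cytometry (clone KC57) after viability dye; singlet wells per condition.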

[8] = direct contact co-culture with adipocytes

Nc1ccn([C@@H]2CS[C@H](COP(=O)(O)OP(=O)(O)OP(=O)(O)O)O2)c(=O)n1 [3TC-TP]
concentration in serum ([1]; human, in vivo): 37 ng/mL
intracellular concentration in tissues examined (tissue not specified) ([1]; human, in vivo): undetectable
intracellular concentration in visceral AT-SVF cells ([1]; human, in vivo): undetectable

Nc1nc(=O)c2ncn([C@H]3C=C[C@@H](COP(=O)(O)OP(=O)(O)OP(=O)(O)O)C3)c2[nH]1 [CBV-TP]
intracellular concentration in tissues examined (tissue not specified) ([1]; human, in vivo): undetectable
intracellular concentration in visceral AT-SVF cells ([1]; human, in vivo): undetectable

Nc1nc(=O)n([C@@H]2CS[C@H](COP(=O)(O)OP(=O)(O)OP(=O)(O)O)O2)cc1F [FTC-TP]
intracellular concentration in PBMC [2]: 700-1,400 fmol/million cells
intracellular concentration in lysates of AT-SVF fractions [2]: undetectable
intracellular concentration in lysates of adipocyte fractions [2]: undetectable
concentration in serum ([1]; human, in vivo): 2,687 ng/ml
intracellular concentration in PBMC ([1]; human, in vivo): 14,682 fmol/million cells
intracellular concentration in lymph node cells ([1]; human, in vivo): 1,053 fmol/million cells
intracellular concentration in tissues examined (tissue not specified) ([1]; human, in vivo): undetectable
intracellular concentration in subcutaneous AT-SVF cells ([1]; human, in vivo, sc): 4,459 fmol/million cells
intracellular concentration in subcutaneous adipocytes ([1]; human, in vivo, sc): 11 fmol/million cells

CC(C)OC(=O)[C@H](C)N[P@](=O)(CO[C@H](C)Cn1cnc2c(N)ncnc21)Oc1ccccc1 [TAF, tenofovir alafenamide]
CD69+p24+ expression (HIV-infected CD4 T cells; co-culture with adipocytes): 8-12%
CD69+p24+ expression (HIV-infected CD4 T cells; medium alone): < 2%
reduced HIV replication (intracellular p24) ([3]; 0.1-1μg/ml TAF, in the presence of adipocytes): 1-64%
reduced HIV replication (intracellular p24) ([3]; 0.1-1μg/ml TAF, medium alone): 40-98%

CC(C)OC(=O)OCOP(=O)(CO[C@H](C)Cn1cnc2c(N)ncnc21)OCOC(=O)OC(C)C [TDF, tenofovir disoproxil fumarate]
effect of preadipocytes on antiviral activity [4]: neither preadipocytes or Caco-2 cells significantly affected
CD69+p24+ expression (HIV-infected CD4 T cells; co-culture with adipocytes): 8-12%
CD69+p24+ expression (HIV-infected CD4 T cells; medium alone): < 2%
reduced HIV replication (intracellular p24) ([3]; 0.5-2μg/ml TDF, in the presence of adipocytes): 15-38%
reduced HIV replication (intracellular p24) ([3]; 0.5-2μg/ml TDF, medium alone): 60-95%
reduced HIV replication (extracellular p24 by ELISA) ([5]; in the presence of adipocytes): 4-41%
reduced HIV replication (extracellular p24 by ELISA) ([5]; medium alone): 57-85%
effect of Caco-2 cells on antiviral activity [6]: neither preadipocytes or Caco-2 cells significantly affected
HIV production (p24+) [7, 8]: 55-60%
HIV production (p24+) ([7]; medium alone): 15-16 % p24+

C[C@@H](Cn1cnc2c(N)ncnc21)OCP(=O)(O)OP(=O)(O)OP(=O)(O)O [TFV-DP]
intracellular concentration in PBMC [2]: 80-770 fmol/million cells
intracellular concentration in lysates of AT-SVF fractions [2]: undetectable
intracellular concentration in lysates of adipocyte fractions [2]: undetectable
concentration in serum ([1]; human, in vivo): 246 ng/mL
intracellular concentration in PBMC ([1]; human, in vivo): 633 fmol/million cells
intracellular concentration in tissues examined (tissue not specified) ([1]; human, in vivo): undetectable
intracellular concentration in subcutaneous AT-SVF cells ([1]; human, in vivo, sc): 724 fmol/million cells
intracellular concentration in subcutaneous adipocytes ([1]; human, in vivo, sc): 7 fmol/million cells

Nc1nc(NC2CC2)c2ncn([C@H]3C=C[C@@H](CO)C3)c2n1 [abacavir]
intracellular concentration in lymph node cells ([1]; Pt.06): undetectable
intracellular concentration in visceral adipocytes ([1]; Pt.06): undetectable

COC(=O)N[C@H](C(=O)N[C@@H](Cc1ccccc1)[C@@H](O)CN(Cc1ccc(-c2ccccn2)cc1)NC(=O)[C@@H](NC(=O)OC)C(C)(C)C)C(C)(C)C [atazanavir]
intracellular concentration in tissues examined (tissue not specified) ([1]; Pt.07): undetectable

C[C@@H]1CCO[C@H]2Cn3cc(C(=O)NCc4ccc(F)cc4F)c(=O)c(O)c3C(=O)N12 [dolutegravir]
intracellular concentration in visceral AT-SVF cells ([1]; Pt.01): undetectable
intracellular concentration in lymph node cells ([1]; Pt.03): 793 fmol/million cells
intracellular concentration in subcutaneous AT-SVF cells ([1]; Pt.03): 129 fmol/million cells
intracellular concentration in subcutaneous adipocytes ([1]; Pt.03): 151 fmol/million cells
intracellular concentration in lymph node cells ([1]; Pt.04): 749 fmol/million cells
intracellular concentration in subcutaneous AT-SVF cells ([1]; Pt.04): 1,439 fmol/million cells
intracellular concentration in subcutaneous adipocytes ([1]; Pt.04): 382 fmol/million cells
intracellular concentration in subcutaneous AT-SVF cells ([1]; Pt.07): 4 fmol/million cells
concentration in serum ([1]; Pt.08): 1,324 ng/ml
intracellular concentration in PBMC ([1]; Pt.08): 46 fmol/million cells
intracellular concentration in lymph node cells ([1]; Pt.08): 17 fmol/million cells
intracellular concentration in subcutaneous AT-SVF cells ([1]; Pt.08): 449 fmol/million cells
intracellular concentration in subcutaneous adipocytes ([1]; Pt.08): 363 fmol/million cells

COc1cc2c(cc1Cc1cccc(Cl)c1F)c(=O)c(C(=O)O)cn2[C@H](CO)C(C)C [elvitegravir]
intracellular concentration in PBMC ([1]; Pt.05): undetectable
intracellular concentration in subcutaneous AT-SVF cells ([1]; Pt.05): 339 fmol/million cells

Cc1ccnc2c1NC(=O)c1cccnc1N2C1CC1 [nevirapine]
intracellular concentration in visceral adipocytes ([1]; Pt.06): 139 fmol/million cells

CC(C)c1nc(CN(C)C(=O)N[C@H](C(=O)N[C@@H](Cc2ccccc2)C[C@H](O)[C@H](Cc2ccccc2)NC(=O)OCc2cncs2)C(C)C)cs1 [ritonavir]
intracellular concentration in tissues examined (tissue not specified) ([1]; Pt.07): undetectable

C[C@H](Cn1cnc2c(N)ncnc21)OCP(=O)(O)O [tenofovir]
CD69+p24+ expression (HIV-infected CD4 T cells; co-culture with adipocytes): 8-12%
CD69+p24+ expression (HIV-infected CD4 T cells; medium alone): < 2%
reduced HIV replication (intracellular p24) ([3]; 1-5μg/ml tenofovir, in the presence of adipocytes): 5-43%
reduced HIV replication (intracellular p24) ([3]; 1-5μg/ml tenofovir, medium alone): 65-91%
HIV production (p24+) [7, 8]: 55-60%
HIV production (p24+) ([7]; medium alone): 15-16 % p24+
